Legend:
[1] = melting temperature; fluorescence melt of hairpins on a sequencing array, two-state fit, raised by 9.35 °C to match UV melts; conditions: sodium 0.088 M
Summary of the method: (§1)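 Cy3 signals were normalised both to pre-quench Cy3 and to control constructs. They came from library hairpins carrying annealed Cy3 and quencher oligos on a sequenced MiSeq flow cell, imaged in 50 mM Na-HEPES pH 8.0, 25 mM NaCl, in 2.5 °C steps up to 60 °C. Bootstrapped two-state fits gave melting temperature and folding enthalpy, and four replicates were combined by inverse variance. Fitted temperatures were then raised by 9.35 °C to match UV melts.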

[2] = folding enthalpy; higher = less favourable; fluorescence melt of hairpins on a sequencing array, two-state fit; conditions: sodium 0.088 M
Summary of the method: as §1

| Sequence | Tm [1] | folding enthalpy [2] |
| --- | --- | --- |
| CGTGAACGGAAACGTACG (((..(((....)))))) | 35.3 °C | -21.1 kcal/mol |
| CGTGACGGAAACGTAACG (((.(((....))).))) | 50.3 °C | -37.4 kcal/mol |
| CGTGACGGAAACGTGACG (((.(((....))).))) | 48.9 °C | -26.2 kcal/mol |
| CGTGATCGGAAACGAACG (((..(((....)))))) | 28.6 °C | -8.71 kcal/mol |
| CGTGCCCGGAAACGGACG (((..(((....)))))) | 32.9 °C | -14.8 kcal/mol |
| CGTGCGGAAACGCGAACG ((((((....)))..))) | 47.6 °C | -23.3 kcal/mol |
| CGTGCGGAAACGCTAACG ((((((....)))..))) | 43.5 °C | -20 kcal/mol |
| CGTGGCGGAAACGCAACG (((.(((....))).))) | 56.8 °C | -38.7 kcal/mol |
| CGTGTCGGAAACGAGACG (((.(((....))).))) | 51.7 °C | -36 kcal/mol |
| CGTTACGGAAACGTTACG (((.(((....))).))) | 48 °C | -26.9 kcal/mol |
| CGTTCGGAAACGAAACG ((((((....))).))) | 45.8 °C | -27.8 kcal/mol |
| CGTTCGGAAACGACGACG ((((((....)))..))) | 37.5 °C | -15.9 kcal/mol |
| CGTTCGGAAACGAGACG ((((((....))).))) | 39 °C | -24.1 kcal/mol |
| CGTTCGGAAACGAGTACG ((((((....)))..))) | 35.9 °C | -18.8 kcal/mol |
| CGTTGCGGAAACGCACG (((.(((....)))))) | 52.8 °C | -21.4 kcal/mol |
| CGTTGGAAACAACG (((((....))))) | 52.9 °C | -30.3 kcal/mol |
| CTAAGGAAACTTAG (((((....))))) | 29.8 °C | -10.7 kcal/mol |
| CTAATGAAAATTAG (((((....))))) | 26 °C | -7.43 kcal/mol |
| CTACTGAAAAGTAG (((((....))))) | 44.3 °C | -13.5 kcal/mol |
| CTAGTGAAAACTAG (((((....))))) | 42.4 °C | -15 kcal/mol |
| CTCACGAAAGTGAG (((((....))))) | 61 °C | -22.2 kcal/mol |
| CTCCGGAAACGGAG (((((....))))) | 55.1 °C | -24 kcal/mol |
| CTGAGGAAACTCAG (((((....))))) | 47.1 °C | -20.1 kcal/mol |

| Sequence | Tm [1] | folding enthalpy [2] |
| --- | --- | --- |
| CTTATGAAAATAAG (((((....))))) | 25.1 °C | -11.4 kcal/mol |
| CTTCCGAAAGGAAG (((((....))))) | 55.8 °C | -21.3 kcal/mol |
| CTTGAGAAATCAAG (((((....))))) | 35.6 °C | -11.1 kcal/mol |
| GAAAAAGGAAACTTTTTC (((((((....))))))) | 46 °C | -39.7 kcal/mol |
| GAAAACACGAAAGTGTTC (((..(((....)))))) | 35.9 °C | -11.9 kcal/mol |
| GAAAACGAAAGTTGATTC ((((((....)))..))) | 33.6 °C | -17.8 kcal/mol |
| GAAAACGCGAAAGCGTTC (((..(((....)))))) | 41.1 °C | -8.84 kcal/mol |
| GAAAACGGAAACGTTCTC ((.((((....)))).)) | 30.4 °C | -12.7 kcal/mol |
| GAAAAGGGAAACTTTTTC (((((.(....).))))) | 29.6 °C | -11.5 kcal/mol |
| GAAAATCCGAAAGGATTC (((..(((....)))))) | 33.4 °C | -11.8 kcal/mol |
| GAAAATGGAAACATTTTC (((((((....))))))) | 51 °C | -44.6 kcal/mol |
| GAAACCCGAAAGGGCTTC (((.(((....))).))) | 46.4 °C | -24.9 kcal/mol |
| GAAACCCGAAAGGGGTTC (((.(((....))).))) | 59.2 °C | -29 kcal/mol |
| GAAACCGAAAGGTATTC ((((((....))).))) | 31.6 °C | -14.1 kcal/mol |
| GAAACCGAAAGGTCTTC ((((((....))).))) | 40.4 °C | -19.4 kcal/mol |
| GAAACCGAAAGGTGTTC ((((((....))).))) | 36.5 °C | -13 kcal/mol |
| GAAACCGGAAACGGTCTC ((.((((....)))).)) | 35.5 °C | -14.2 kcal/mol |
| GAAACGCGAAAGCGCTTC (((.(((....))).))) | 51.5 °C | -18.7 kcal/mol |
| GAAACGCGAAAGCGGTTC (((.(((....))).))) | 66.3 °C | -27.2 kcal/mol |
| GAAACGGAAACGTTTC ((((((....)))))) | 55.3 °C | -39.8 kcal/mol |
| GAAACGGGAAACCGCTTC (((.(((....))).))) | 40.4 °C | -24.2 kcal/mol |
| GAAACGGGAAACCGTCTC ((.((((....)))).)) | 32.9 °C | -13.5 kcal/mol |
| GAAACTGGAAACAGCTTC (((.(((....))).))) | 32.5 °C | -31.1 kcal/mol |

From the array DNA melting data of Ke et al. (doi:10.1101/2024.01.08.574731)
